In ChEMBL document CHEMBL3792346, “Thiazolino 2-Pyridone Amide Inhibitors of Chlamydia trachomatis Infectivity” (J Med Chem, 2016):

Tests used:
Chlamydia trachomatis [1] = test: Antimicrobial activity against Chlamydia trachomatis serovar LGV-L2 infected in human HeLa cells assessed as concentration require to reduce relative inclusion forming units by 95% after 48 hrs; assay type: functional
Method in brief: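 HeLa cells infected with LGV-L2 at MOI 0.1-0.5; compounds added at 1 hpi, tested at 2.5 µM then 5 or 10 µM or 1, 0.5, 0.25, 0.1 µM; after ~48 h, osmotic lysis, SPG restored, 10-fold dilutions reinfect fresh HeLa; IFUs counted by automated imaging versus DMSO; Reinfect95 = lowest concentration consistently giving 95% IFU reduction; ≥2 experiments in triplicate.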

[2] = Cytotoxicity against human HeLa cells assessed as cell viability at 10 uM after 48 hrs by resazurin assay relative to control; assay type: cell-based; conditions: read-out: Activity
Method in brief: (§1)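 Uninfected HeLa seeded in RPMI, next day switched to colorless DMEM with 10% FBS, 2 mM glutamine; compounds added in triplicate, 48 h at 37 °C; resazurin added, 3 h at 37 °C dark; fluorescence ex 535/em 595 nm; cell-free wells with compound check direct resazurin reduction; mean of three experiments in triplicate, SD over nine replicates.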

[3] = Cytotoxicity against human HeLa cells assessed as cell viability at 25 uM after 48 hrs by resazurin assay relative to control; assay type: cell-based; conditions: read-out: Activity; method in brief: as §1
Chlamydia trachomatis [4] = test: Antimicrobial activity against Chlamydia trachomatis serovar LGV-L2 infected in human HeLa cells assessed as decrease in relative inclusion forming units measured 44 to 48 hrs post infection by DAPI staining-based assay; assay type: functional, organism-based
Method in brief: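 HeLa229 cells infected with serovar LGV-L2 at MOI 0.3; compounds in DMSO added at 1 hpi as 8-step halving dilutions from 2 to 0.0156 µM; after 44-48 h, osmotic lysis with cold water, SPG restored, lysate 10-fold serially diluted onto fresh HeLa; after 44-48 h, methanol-fixed, anti-Chlamydia/FITC stained, IFUs counted by automated scanner relative to DMSO; EC50 by nonlinear regression, ≥3 independent experiments.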

Chlamydia trachomatis [5] = test: Antimicrobial activity against Chlamydia trachomatis serovar D infected in human HeLa cells assessed as decrease in relative inclusion forming units measured 44 to 48 hrs post infection by DAPI staining-based assay; assay type: functional, organism-based

Compound	Activity (Chlamydia trachomatis [1])	viability at 48 h, 10 µM [2]	viability at 48 h, 25 µM [3]	EC50 (Chlamydia trachomatis [4])	EC50 (Chlamydia trachomatis [5])
CCc1cccc(NC(=O)C2CSc3c(C4CC4)c(Cc4cccc5ccccc45)cc(=O)n32)c1 (stereo not drawn)	2.5 µM	100%			
COc1ccc(NC(=O)C2CSc3c(C4CC4)c(Cc4cccc5ccccc45)cc(=O)n32)cc1 (stereo not drawn)	2.5 µM	100%			
O=C(Nc1ccncn1)C1CSc2c(C3CC3)c(Cc3cccc4ccccc34)cc(=O)n21 (stereo not drawn)	2.5 µM	92%			
Cc1ccc(NC(=O)C2CSc3c(C4CC4)c(Cc4ccc(Cl)cc4)cc(=O)n32)cc1 (stereo not drawn)	1 µM	89%			
O=C(Nc1ccc(F)cc1)C1CSc2c(C3CC3)c(Cc3cccc4ccccc34)cc(=O)n21 (stereo not drawn)	2.5 µM	98%			
Cc1cccc(NC(=O)C2CSc3c(C4CC4)c(Cc4cccc5ccccc45)cc(=O)n32)c1 (stereo not drawn)	1 µM	99%	100%	102 nM	
Cc1ccc(NC(=O)C2CSc3c(C4CC4)c(Cc4cccc5ccccc45)cc(=O)n32)cc1 (stereo not drawn)	2.5 µM	97%			
O=C(Nc1ccccc1)[C@H]1CSc2c(C3CC3)c(Cc3cccc4ccccc34)cc(=O)n21	2.5 µM	100%			
COc1cccc(NC(=O)C2CSc3c(C4CC4)c(Cc4cccc5ccccc45)cc(=O)n32)c1 (stereo not drawn)	2.5 µM	98%			
O=C(Nc1ccccn1)C1CSc2c(C3CC3)c(Cc3cccc4ccccc34)cc(=O)n21 (stereo not drawn)	10 µM	90%			
CON(C)C(=O)C1CSc2c(C3CC3)c(Cc3cccc4ccccc34)cc(=O)n21 (stereo not drawn)	>10 µM	88%			
O=C(C1CSc2c(C3CC3)c(Cc3cccc4ccccc34)cc(=O)n21)N1CCCCC1 (stereo not drawn)	>10 µM	86%			
Cc1cc(=O)n2c(c1C1CC1)SCC2C(=O)Nc1ccccc1 (stereo not drawn)	10 µM	99%			
Cc1ccc(Cc2cc(=O)n3c(c2C2CC2)SCC3C(=O)Nc2ccccc2)cc1C (stereo not drawn)	2.5 µM	91%			
CN(C(=O)C1CSc2c(C3CC3)c(Cc3cccc4ccccc34)cc(=O)n21)c1ccccc1 (stereo not drawn)	5 µM	96%			
O=C(Nc1ccccc1F)C1CSc2c(C3CC3)c(Cc3cccc4ccccc34)cc(=O)n21 (stereo not drawn)	2.5 µM	96%			
O=C(Nc1cccc(F)c1)C1CSc2c(C3CC3)c(Cc3cccc4ccccc34)cc(=O)n21 (stereo not drawn)	2.5 µM	96%			
Cc1cccc(NC(=O)C2CSc3c(C4CC4)c(Cc4cccc5ccccc45)c(N)c(=O)n32)c1 (stereo not drawn)	1 µM	98%	97%	147 nM	124 nM
O=C(Nc1ccccc1)C1CSc2c(C3CC3)c(Cc3ccccc3)cc(=O)n21 (stereo not drawn)	2.5 µM	96%			
Cc1ccc(NC(=O)C2CSc3c(C4CC4)c(Cc4cccc(C)c4C)cc(=O)n32)cc1 (stereo not drawn)	1 µM	95%			
O=C(Nc1cccnc1)C1CSc2c(C3CC3)c(Cc3cccc4ccccc34)cc(=O)n21 (stereo not drawn)	10 µM	77%			
O=C(Nc1ccccc1)C1CSc2c(C3CC3)c(Cc3cccc4ncccc34)cc(=O)n21 (stereo not drawn)	10 µM	91%			
CN1CCN(C(=O)C2CSc3c(C4CC4)c(Cc4cccc5ccccc45)cc(=O)n32)CC1 (stereo not drawn)	>10 µM	96%			
COc1ccc(Cc2cc(=O)n3c(c2C2CC2)SCC3C(=O)Nc2ccccc2)cc1 (stereo not drawn)	2.5 µM	103%			

Compound	Activity (Chlamydia trachomatis [1])	viability at 48 h, 10 µM [2]	viability at 48 h, 25 µM [3]	EC50 (Chlamydia trachomatis [4])	EC50 (Chlamydia trachomatis [5])
Cc1cccc(Cc2cc(=O)n3c(c2C2CC2)SCC3C(=O)Nc2ccccc2)c1C (stereo not drawn)	2.5 µM	91%			
Nc1c(Cc2cccc3ccccc23)c(C2CC2)c2n(c1=O)C(C(=O)Nc1ccncn1)CS2 (stereo not drawn)	2.5 µM	99%	88%		
Cc1ccc(NC(=O)C2CSc3c(C4CC4)c(Cc4cccc5ccccc45)c(N)c(=O)n32)cc1 (stereo not drawn)	0.25 µM	98%	98%	140 nM	99 nM
O=C(O)c1c(Cc2cccc3ccccc23)c(C2CC2)c2n(c1=O)C(C(=O)Nc1ccccc1)CS2 (stereo not drawn)	> 10 µM	103%			
Cc1ccc(NC(=O)C2CSc3c(C4CC4)c(Cc4ccc(Cl)cc4)c(N)c(=O)n32)cc1 (stereo not drawn)	2.5 µM	101%	102%	266 nM	270 nM
O=C(Nc1ccccc1)[C@@H]1CSc2c(C3CC3)c(Cc3cccc4ccccc34)c(CN3CCOCC3)c(=O)n21	5 µM	99%			
NS(=O)(=O)c1ccc(NC(=O)C2CSc3c(C4CC4)c(Cc4cccc5ccccc45)cc(=O)n32)cc1 (stereo not drawn)	10 µM	95%			
O=C(Nc1cccc(Cl)c1)C1CSc2c(C3CC3)c(Cc3cccc4ccccc34)cc(=O)n21 (stereo not drawn)	2.5 µM	100%			
O=C(Nc1ccncc1)C1CSc2c(C3CC3)c(Cc3cccc4ccccc34)cc(=O)n21 (stereo not drawn)	5 µM	69%			
Cc1cccc(Cc2cc(=O)n3c(c2C2CC2)SCC3C(=O)Nc2ccccc2)c1 (stereo not drawn)	2.5 µM	87%			
O=C(Nc1nccs1)C1CSc2c(C3CC3)c(Cc3cccc4ccccc34)cc(=O)n21 (stereo not drawn)	5 µM	96%			
O=C(Nc1ccccc1)C1CSc2c(C3CC3)c(Cc3ccc(Cl)cc3)cc(=O)n21 (stereo not drawn)	2.5 µM	94%			
O=C(Nc1ccccc1)[C@@H]1CSc2c(C3CC3)c(Cc3cccc4ccccc34)cc(=O)n21	2.5 µM	100%			
O=C(C1CSc2c(C3CC3)c(Cc3cccc4ccccc34)cc(=O)n21)N1CCOCC1 (stereo not drawn)	>10 µM	90%			
O=C(NC1CCCCC1)C1CSc2c(C3CC3)c(Cc3cccc4ccccc34)cc(=O)n21 (stereo not drawn)	10 µM	88%			
O=C(Nc1cccc(C(F)(F)F)c1)C1CSc2c(C3CC3)c(Cc3cccc4ccccc34)cc(=O)n21 (stereo not drawn)	2.5 µM	95%			
O=C(Nc1ccc(Cl)cc1)C1CSc2c(C3CC3)c(Cc3cccc4ccccc34)cc(=O)n21 (stereo not drawn)	2.5 µM	94%			
NC(=O)c1ccc(NC(=O)C2CSc3c(C4CC4)c(Cc4cccc5ccccc45)c(N)c(=O)n32)cc1 (stereo not drawn)	>10 µM	103%			
O=C(NCc1ccccc1)C1CSc2c(C3CC3)c(Cc3cccc4ccccc34)cc(=O)n21 (stereo not drawn)	2.5 µM	93%			
CNC(=O)C1CSc2c(C3CC3)c(Cc3cccc4ccccc34)cc(=O)n21 (stereo not drawn)	10 µM	93%			
O=C(Nc1ccccc1)C1CSc2c(C3CC3)c(Cc3cccc(Cl)c3Cl)cc(=O)n21 (stereo not drawn)	2.5 µM	85%			
NC(=O)c1ccc(NC(=O)C2CSc3c(C4CC4)c(Cc4cccc5ccccc45)cc(=O)n32)cc1 (stereo not drawn)	2.5 µM	98%			
CNC(=O)c1cccc(NC(=O)C2CSc3c(C4CC4)c(Cc4cccc5ccccc45)cc(=O)n32)c1 (stereo not drawn)	10 µM	93%			
O=C(Nc1ccccc1)C1CSc2c(C3CC3)c(Cc3cccc4ccccc34)cc(=O)n21 (racemic)	2.5 µM	100%			
